Laboratory results as given in ChEMBL document CHEMBL1152458, “Voriconazole inhibits melanization in Cryptococcus neoformans” (2007).
In brackets after ≈: the same amount, converted by molar mass. Activity calls are given as the source filed them.

What was measured:
[1] = system: Cryptococcus neoformans; assay: Antifungal activity against Cryptococcus neoformans ATCC 24067 after 72 hrs by NCCLS M27A method; type: functional; conditions: ATCC 24067, 72 h
[2] = system: Cryptococcus neoformans; assay: Inhibition of melanin formation in Cryptococcus neoformans ATCC 24067 at =<0.5 times MIC after 10 days by plating assay; type: functional, organism-based
Outline: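 Strain 24067 yeast grown on minimal-medium agar plates containing 1 mM L-dopa, with or without drug, 10 days at 30°C. Read-out was visual dark pigmentation of colonies and of surrounding agar from secreted laccase. Plates run in triplicate, experiment performed twice.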

[3] = system: Cryptococcus neoformans; assay: Reduction in LAC1 gene expression in Cryptococcus neoformans ATCC 24067 at 0.25 to 0.5 times MIC after 7 days by qRT-PCR relative to control; type: functional
Outline: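 Cells grown 7 days at 30°C on foil-covered minimal-medium agar + 1 mM L-dopa ± drug (0.25 or 0.5 MIC). Total RNA was DNase-treated and reverse transcribed, then LAC1 was measured by real-time PCR (40 cycles, 55°C annealing) with melting curve. Expression was normalized to ACT1 using the threshold-cycle method.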

[4] = system: Cryptococcus neoformans; assay: Inhibition of melanin formation in Cryptococcus neoformans ATCC 24067 at 0.5 times MIC coincubated with L-dopa for 7 days by dry-weight measurement; type: functional; design: scale not given: the % may be the effect or the level left
Outline: (§1)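 5 x 10^4 yeasts grown in 50 ml minimal medium + 1 mM L-dopa ± drug (0.25 or 0.5 MIC) at 30°C, 150 rpm, for 7 days. Melanin "ghosts" were isolated by cell-wall lysing enzymes (10 mg/ml, overnight 30°C), proteinase K (1 mg/ml, SDS buffer pH 7.8, 37°C overnight) and boiling 6 M HCl for 1 h. They were then lyophilized and weighed.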

[5] = system: Cryptococcus neoformans; assay: Inhibition of melanin formation in Cryptococcus neoformans ATCC 24067 at 0.25 times MIC coincubated with L-dopa for 7 days by dry-weight measurement; type: functional; design: scale not given: the % may be the effect or the level left; outline: as §1
[6] = system: Cryptococcus neoformans; assay: Inhibition of intact recombinant Cryptococcus neoformans ATCC 24067 laccase-mediated ABTS oxidation at 0.5 times MIC after 2 hrs
Outline: (§2)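 Yeasts grown 72 h at 30°C in asparagine medium with glucose, then 36 h without glucose. Intact cells were used at 1 x 10^8/ml in PBS ± voriconazole. Alternatively, bead-beaten cytoplasmic extracts in 0.1 M Na2HPO4 with protease inhibitor were used. ABTS 1 mM final, 30°C for 2 h; cells removed and A420 read against a no-ABTS baseline. Rhus laccase (1 U/ml) served as positive control. Run twice.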

[7] = system: Toxicodendron vernicifluum; assay: Inhibition of recombinant Rhus vernificera laccase-mediated ABTS oxidation measured as inhibition activity with respect to decrease in enzyme concentration from 1 to 0.001 U/mL at 1 ug/ml
Outline: (§3)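 Commercial Rhus vernificera laccase incubated with voriconazole, varying concentrations of either enzyme or drug, in PBS. ABTS 1 mM final, 30°C for 2 h, with absorbance read at 420 nm.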

[8] = system: Cryptococcus neoformans; assay: Increase in phagocytosis of Cryptococcus neoformans ATCC 24067 by mouse J774.16 cells at 0.25 to 0.5 times MIC; type: functional, organism-based
Outline: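 Yeasts (5 x 10^4 in 25 ml minimal medium + 1 mM L-dopa, 0.25 or 0.5 MIC drug, 30°C, 150 rpm) sampled on days 3, 5 and 7. They were PBS-washed and added 1:1 to J774.16 macrophages with 10 µg/ml mAb 18B7 for 2 h at 37°C. Monolayers were washed, methanol-fixed and Giemsa-stained. Index is internalized yeasts per macrophage, from 3 wells × 3 fields (~100 macrophages each) at x400.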

[9] = system: Cryptococcus neoformans; assay: Antifungal activity against Cryptococcus neoformans ATCC 24067 assessed as effect on growth rate at 0.25 to 0.5 times MIC; type: functional, organism-based
Outline: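 C. neoformans 24067 grown at 30°C in minimal medium with L-dopa, with drug at several sub-MIC levels up to 0.5 MIC. Inoculum was 5 x 10^4 cells in 50 ml per concentration, with growth followed over time.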

[10] = system: Toxicodendron vernicifluum; assay: Inhibition of cytoplasmic extract of recombinant Rhus vernificera laccase-mediated ABTS oxidation at 0.5 times MIC after 2 hrs; outline: as §2
[11] = system: Toxicodendron vernicifluum; assay: Inhibition of Rhus vernificera recombinant laccase-mediated ABTS oxidation; outline: as §3

Structure (SMILES): C[C@@H]1[C@H](O)[C@@H](C)/C=C/C=C/C=C/C=C/C=C/C=C/C=C/[C@H](O[C@@H]2O[C@H](C)[C@@H](O)[C@H](N)[C@@H]2O)C[C@@H]2O[C@](O)(C[C@@H](O)C[C@@H](O)[C@H](O)CC[C@@H](O)C[C@@H](O)CC(=O)O[C@H]1C)C[C@H](O)[C@H]2C(=O)O [AMPHOTERICIN B]
- MIC [1]: 0.125 µg/mL (≈ 0.135 µM)
- Activity [2]: inactive

Structure (SMILES): CC[C@H](C)C[C@H](C)CCCCCCCCC(=O)N[C@H]1C[C@@H](O)[C@@H](NCCN)NC(=O)[C@@H]2[C@@H](O)CCN2C(=O)[C@H]([C@H](O)CCN)NC(=O)[C@H]([C@H](O)[C@@H](O)c2ccc(O)cc2)NC(=O)[C@@H]2C[C@@H](O)CN2C(=O)[C@H]([C@@H](C)O)NC1=O [CASPOFUNGIN]
- MIC [1]: 8 µg/mL (≈ 7.32 µM)

Structure (SMILES): OC(Cn1cncn1)(Cn1cncn1)c1ccc(F)cc1F [FLUCONAZOLE]
- Activity [3]: inactive
- MIC [1]: 1 µg/mL (≈ 3.27 µM)
- Activity [4]: 17.3%
- Activity [5]: 2.7%

Structure (SMILES): CCC(C)n1ncn(-c2ccc(N3CCN(c4ccc(OCC5COC(Cn6cncn6)(c6ccc(Cl)cc6Cl)O5)cc4)CC3)cc2)c1=O (stereo not drawn) [ITRACONAZOLE]
- MIC [1]: < 0.625 µg/mL

Structure (SMILES): C[C@@H](c1ncncc1F)[C@](O)(Cn1cncn1)c1ccc(F)cc1F [VORICONAZOLE]
- Activity [6]: Active
- Activity [3]: 40%
- Activity [7]: Active
- MIC [1]: 0.015 µg/mL (≈ 0.0429 µM)
- Activity [8]: Active
- Activity [9]: inactive
- Activity [10]: Active
- Activity [4]: 94.5%
- Activity [5]: 82.1%
- Activity [11]: Dose-dependent effect
